The values below come from ChEMBL document CHEMBL2034813, “2-(Alkyl/aryl)amino-6-benzylpyrimidin-4(3H)-ones as inhibitors of wild-type and mutant HIV-1: enantioselectivity studies” (J Med Chem, 2012).

For data set [1], the system named is Human immunodeficiency virus 1. Description: Antiviral activity against wild type HIV1 NL4-3 infected in human MT4 cells assessed as inhibition of virus-induced cytopathic effect after 5 days by MTT assay. The format is functional, organism-based. The following applies: Human immunodeficiency virus 1, NL4-3, MT4, 120 h. In short, it runs like this: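 Lymphoid MT-4 cells infected with wild-type HIV-1 NL4-3. […] Values are means ± SD from at least three experiments.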

Data set [2] is described as follows: Cytotoxicity against human MT4 cells after 5 days by MTT assay. The format is cell-based. In short, it runs like this: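 Noninfected lymphoid MT-4 cells were exposed to compound. […] Values are means ± SD from at least three experiments.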
In data set [3] the test system is Human immunodeficiency virus 1. In words: Antiviral activity against HIV1 harboring reverse transcriptase Y181C mutant infected in human MT4 cells assessed as inhibition of virus-induced cytopathic effect after 5 days by MTT assay. The format is functional, organism-based. The note with it: Human immunodeficiency virus 1, MT4, 120 h.
In data set [4] the test system is Human immunodeficiency virus type 1 reverse transcriptase (Human immunodeficiency virus 1), Q72547 [Y181I].
Data set [5] is described as follows: Selectivity index, ratio of CC50 for human MT4 cells to EC50 for wild type HIV1 NL4-3. The format is toxicity, cell-based. The note with it: read-out: Ratio CC50/EC50.
In data set [6] the test system is Human immunodeficiency virus type 1 reverse transcriptase (Human immunodeficiency virus 1), Q72547 [K103N]. Description: Noncompetitive inhibition of HIV1 reverse transcriptase K103N mutant using varying concentration of [3H]dTTP by steady state kinetic analysis. In short, it runs like this:
(§1)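 Recombinant RT (WT or K103N), RNA-dependent DNA polymerase activity with poly(rA)/oligo(dT) 10:1 and [3H]-dTTP (1 Ci/mmol), 8% final DMSO; steady-state kinetics at fixed inhibitor concentrations, one substrate (nucleic acid or nucleotide) varied while the other kept saturating.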

For data set [7], the system named is Human immunodeficiency virus 1. In words: Resistance ratio of ID50 for HIV1 reverse transcriptase V106A mutant to ID50 HIV1 wild type reverse transcriptase.
The subject of data set [8] is Human immunodeficiency virus type 1 reverse transcriptase (Human immunodeficiency virus 1), Q72547 [V106A].
For data set [9], the system named is Human immunodeficiency virus 1. In words: Resistance ratio of EC50 for HIV1 harboring reverse transcriptase Y181C mutant to EC50 for wild type HIV1 NL4-3. The format is functional. Summed up: (§2)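 MT-4 cells, MTT read-out of HIV-induced cytopathic effect; fold resistance calculated as EC50 against the drug-resistant strain divided by EC50 against WT NL4-3; EC50 values are means ± SD from at least three experiments.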

Data set [10] has as its system Human immunodeficiency virus 1. Description: Resistance ratio of ID50 for HIV1 reverse transcriptase L100I mutant to ID50 HIV1 wild type reverse transcriptase.
Data set [11] has as its system Human immunodeficiency virus type 1 reverse transcriptase (Human immunodeficiency virus 1), Q72547 [L100I].
In data set [12] the test system is Human immunodeficiency virus type 1 reverse transcriptase (Human immunodeficiency virus 1), Q72547 [K103N].
Data set [13] concerns Human immunodeficiency virus 1. In words: Antiviral activity against HIV1 harboring reverse transcriptase K103N mutant infected in human MT4 cells assessed as inhibition of virus-induced cytopathic effect after 5 days by MTT assay. The following applies: Human immunodeficiency virus 1, MT4, 120 h. The format is functional, organism-based.
The test system of data set [14] is Human immunodeficiency virus 1. Description: Resistance ratio of ID50 for HIV1 reverse transcriptase Y188L mutant to ID50 HIV1 wild type reverse transcriptase.
For data set [15], the target named is Human immunodeficiency virus type 1 reverse transcriptase (Human immunodeficiency virus 1) (UniProt Q72547). In words: Noncompetitive inhibition of HIV1 wild type reverse transcriptase using varying concentration of [3H]dTTP by steady state kinetic analysis. In short, it runs like this: as §1
Data set [16] has as its system Human immunodeficiency virus type 1 reverse transcriptase (Human immunodeficiency virus 1), Q72547 [K103N]. In words: Noncompetitive inhibition of HIV1 reverse transcriptase K103N mutant using varying concentration of varying polyrA/oligodT by steady state kinetic analysis. Summed up: as §1
A short description of data set [17]: Ratio of TMC120 CC50 to compound CC50 for human MT4 cells. The format is ADME, cell-based.
The subject of data set [18] is Human immunodeficiency virus 1. Description: Resistance ratio of EC50 for HIV1 harboring reverse transcriptase K103N mutant to EC50 for wild type HIV1 NL4-3. The format is functional. In short, it runs like this:
as §2

Data set [19] addresses Human immunodeficiency virus type 1 reverse transcriptase (Human immunodeficiency virus 1) (UniProt Q72547). In words: Noncompetitive inhibition of HIV1 wild type reverse transcriptase using varying concentration of varying polyrA/oligodT by steady state kinetic analysis. In short, it runs like this:
as §1

Data set [20] deals with Human immunodeficiency virus 1. In words: Resistance ratio of ID50 for HIV1 reverse transcriptase K103N mutant to ID50 HIV1 wild type reverse transcriptase.
The target in data set [21] is Human immunodeficiency virus type 1 reverse transcriptase (Human immunodeficiency virus 1) (UniProt Q72547).
The subject of data set [22] is Human immunodeficiency virus 1. In words: Resistance ratio of EC50 for HIV1 harboring reverse transcriptase Y188L mutant to EC50 for wild type HIV1 NL4-3. The format is functional. Summed up: as §2
The test system of data set [23] is Human immunodeficiency virus 1. Description: Resistance ratio of ID50 for HIV1 reverse transcriptase Y181I mutant to ID50 HIV1 wild type reverse transcriptase.
Data set [24] deals with Human immunodeficiency virus 1. In words: Antiviral activity against HIV1 harboring reverse transcriptase Y188L mutant infected in human MT4 cells assessed as inhibition of virus-induced cytopathic effect after 5 days by MTT assay. The format is functional, organism-based. The note with it: Human immunodeficiency virus 1, MT4, 120 h.

Molecules are shown by their SMILES. The source made the active and inactive calls. No cut-off for these calls is given here.

Take `O=C1Nc2ccc(Cl)cc2[C@@](C#CC2CC2)(C(F)(F)F)O1` [EFAVIRENZ]: the EC50 is 7.3 nM in [1] and 10 nM in data set [3]. Besides, the midpoint of cytotoxicity in [2], the CC50 at 120 h, lay at 3200 nM.
Consider `Cc1c(N)nc(Nc2ccc(C#N)cc2)nc1[C@H](C)c1c(F)cccc1F`, for which the EC50 in [1] came out at 0.1 nM; in [13], 0.8 nM; in [3], 31 nM; in data set [24], 7.1 nM. For the same compound, the ID50 came to 750 nM in [4]; 0.3 nM in data set [8]; 150 nM in data set [11]; 8 nM in [12]; 8 nM in [21]. Besides, in data set [2], it took 31000 nM to reach half-maximal cytotoxicity (CC50 at 120 h). The selectivity ratio in data set [5] turned out to be 300000; in data set [17] it was 10. The inhibition result in data set [6], in [15], in [16] and in data set [19] was “Active” in each case. Further, the Ratio in data set [7] was found to be 0.04; in data set [10], 20; in data set [14], 0.4; in [20], 1; in data set [23], 90. For the same compound, the entries for the “Ratio EC50” value in [9], in data set [18] and in data set [22] were 300, 8 and 70, respectively.
`CCCN(C)c1nc([C@H](C)c2c(F)cccc2F)c(C)c(=O)[nH]1`: the EC50 in data set [1] is 1.3 nM; in data set [13], 11 nM; in data set [3], 13 nM; in data set [24], 28 nM. Further, the ID50 in [4] came out at 450 nM; in data set [8], 3 nM; in [11], 96 nM; in data set [12], 96 nM; in data set [21] it was 2 nM. The compound also showed a 50% cytotoxic concentration (CC50) at 120 h in [2] of 75000 nM. For the same compound, the selectivity ratio in data set [5] came out at 58000. In addition, the inhibition result in data set [6], in [15], in data set [16] and in [19] was “Active” each time. Moreover, the Ratio in [7] was 1.5; in [10] it was 50; in data set [14], 100; in data set [20], 48; in data set [23], 200. The results for the “Ratio EC50” value in [9], in [18] and in data set [22] were 10, 8 and 22, respectively.
In the case of `Cc1c(N)nc(Nc2ccc(C#N)cc2)nc1[C@@H](C)c1c(F)cccc1F`, the 50% effective concentration (EC50) is 1000 nM in data set [1], 4500 nM in data set [13], greater than 38000 nM in data set [3] and 6500 nM in data set [24]. For the same compound, the ID50 was greater than 20000 nM in data set [4]; 64 nM in data set [8]; greater than 15000 nM in [11]; 240 nM in data set [12]; 180 nM in data set [21]. Moreover, the CC50 at 120 h in data set [2] worked out at 38000 nM. The selectivity ratio in data set [5] was found to be 40. In addition, the Ratio in data set [7] is 0.3; in [14] it was 3; in data set [20] it was 1.3. Further, the “Ratio EC50” value was determined as 4 in [18] and 6 in [22].
As for `Cc1ccnc2c1NC(=O)c1cccnc1N2C1CC1` [NEVIRAPINE], the CC50 at 120 h in data set [2] was 7500 nM. Further, in data set [5], the selectivity ratio came out at 58. For the same compound, the “Ratio EC50” value in data set [18] is recorded as 47. For the same compound, the figures for the Ratio in data set [20] and in [23] were 20 and 87, respectively. The EC50 in data set [3] and in data set [24] was greater than 7500 nM throughout.
Consider `CCCN(C)c1nc([C@@H](C)c2c(F)cccc2F)c(C)c(=O)[nH]1`, for which the EC50 is 15000 nM in data set [1], greater than 78000 nM in data set [13], greater than 78000 nM in data set [3] and greater than 78000 nM in data set [24]. In addition, the ID50 is greater than 20000 nM in [4]; 120 nM in data set [8]; 350 nM in data set [11]; greater than 20000 nM in data set [12]; 975 nM in data set [21]. The CC50 at 120 h in data set [2] is greater than 78000 nM. Moreover, the selectivity ratio in data set [5] is greater than 5.2. Moreover, the figures for the Ratio in data set [7] and in data set [10] were 0.1 and 0.4, respectively.
Turning to `Cc1cc(C)c(Nc2ccnc(Nc3ccc(C#N)cc3)n2)c(C)c1` [DAPIVIRINE], the EC50 in data set [1] was 0.6 nM. In data set [2], this compound yielded a CC50 at 120 h of 3000 nM.
Consider `CCCN(C)c1nc(C(C)c2c(F)cccc2F)c(C)c(=O)[nH]1` (racemic), for which the EC50 in [1] was 1.9 nM; in data set [13], 16.5 nM; in data set [3], 17 nM; in data set [24] it was 49 nM. Also, the ID50 in data set [4] was 1260 nM; in data set [8] it was 19 nM; in [11], 177 nM; in [12] it was 174 nM; in [21] it was 30 nM. The same compound registered a CC50 at 120 h in [2] greater than 78000 nM. In addition, the selectivity ratio in data set [5] is greater than 41000. For the same compound, the Ratio in data set [7] turned out to be 0.6; in data set [10] it was 6; in data set [14], 50; in [20], 6; in data set [23], 40. The “Ratio EC50” value came out at 9 in data set [9], 9 in [18] and 26 in data set [22].
